Data set [1] is described as follows: Stability in presence of Crotalus admanteus venom phosphodiesterase assessed as intact compound level at 5.5 uM in 50 mM Tris-Hcl buffer (pH 7.5) containing 10 mM MgCl2 incubated for 15 mins at 37 degC by HPLC. The class given is ADME. The settings on record: pH 7.5, 0.25 h. The essentials: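 12-mers are first trimmed from the 3′ end with the venom 3′-exonuclease to give 7-mer substrates, which are purified by RP-HPLC. These are then re-incubated with enzyme in 50 mM Tris-HCl pH 7.5 with 10 mM MgCl2 at 37 °C for 15 min. The enzyme is heat-inactivated at 90 °C for 5 min, and the fraction of intact ODN remaining is quantified by HPLC.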

The test system of data set [2] is Nucleic Acid. As to the kind of experiment: DNA hybridizing activity at 22 bp double stranded DNA assessed as thermal stability of duplexes formed between compound and complimentary dsDNA by measuring change in melting temperature at 1.5 uM in presence of 7 mM pH 5.5 sodium phosphate buffer containing 140 mM K, 10 mM MgCl2 by UV based melting experiment. The class given is nucleic-acid assay.

Data set [3] relates to Nucleic Acid. As to the kind of experiment: DNA hybridizing activity at single stranded DNA assessed as thermal stability of duplexes formed between compound and complimentary ssDNA by measuring melting temperature at 4 uM in presence of 10 mM pH 7.2 sodium phosphate buffer containing 100 mM NaCl by UV based melting experiment. It counts as nucleic-acid assay.
The subject of data set [4] is Nucleic Acid. Briefly: DNA hybridizing activity at single stranded DNA assessed as thermal stability of duplexes formed between compound and complimentary ssDNA by measuring change in melting temperature at 4 uM in presence of 10 mM pH 7.2 sodium phosphate buffer containing 100 mM NaCl by UV based melting experiment relative to untreated control. It counts as nucleic-acid assay.

In data set [5] the test system is Nucleic Acid. As to the kind of experiment: DNA hybridizing activity at single stranded RNA assessed as thermal stability of duplexes formed between compound and complimentary ssRNA by measuring melting temperature at 4 uM in presence of 10 mM pH 7.2 sodium phosphate buffer containing 100 mM NaCl by UV based melting experiment. It counts as nucleic-acid assay.
The test system of data set [6] is Nucleic Acid. As to the kind of experiment: DNA hybridizing activity at single stranded RNA assessed as thermal stability of duplexes formed between compound and complimentary ssRNA by measuring change in melting temperature at 4 uM in presence of 10 mM pH 7.2 sodium phosphate buffer containing 100 mM NaCl by UV based melting experiment relative to untreated control. The class given is nucleic-acid assay.

For data set [7], the system named is Nucleic Acid. Briefly: DNA hybridizing activity at 22 bp double stranded DNA assessed as thermal stability of duplexes formed between compound and complimentary dsDNA by measuring melting temperature at 1.5 uM in presence of 7 mM pH 5.5 sodium phosphate buffer containing 140 mM K, 10 mM MgCl2 by UV based melting experiment. The class given is nucleic-acid assay.

Experimental findings from ChEMBL document CHEMBL2057188, “Hybridizing ability and nuclease resistance profile of backbone modified cationic phosphorothioate oligonucleotides” (Bioorg Med Chem, 2012) are described below.

On to `Cc1cn([C@H]2C[C@H](OP(=O)(O)O)[C@@H](CO[P@@](=O)(O[C@H]3C[C@H](n4cc(C)c(=O)[nH]c4=O)O[C@@H]3COP(=O)(O)O[C@H]3C[C@H](n4cc(C)c(=O)[nH]c4=O)O[C@@H]3COP(=O)(O)O[C@H]3C[C@H](n4cc(C)c(=O)[nH]c4=O)O[C@@H]3COP(=O)(O)O[C@H]3C[C@H](n4ccc(N)nc4=O)O[C@@H]3COP(=O)(O)O[C@H]3C[C@H](n4ccc(N)nc4=O)O[C@@H]3COP(=O)(O)O[C@H]3C[C@H](n4ccc(N)nc4=O)O[C@@H]3CO)SCCCCCCN)O2)c(=O)[nH]c1=O`, for which, in data set [1], the Stability entry is recorded as “Stable”.

Broadly, the ΔTm is the shift of the melting midpoint relative to a reference. In general, Tm refers to the temperature at which the thermal transition is half complete. `Cc1cn([C@H]2C[C@H](OP(=O)(O)OC[C@H]3O[C@@H](n4cc(C)c(=O)[nH]c4=O)C[C@@H]3OP(=O)(O)OC[C@H]3O[C@@H](n4cc(C)c(=O)[nH]c4=O)C[C@@H]3O[P@](=O)(OC[C@H]3O[C@@H](n4cc(C)c(=O)[nH]c4=O)C[C@@H]3OP(=O)(O)OC[C@H]3O[C@@H](n4cc(C)c(=O)[nH]c4=O)C[C@@H]3OP(=O)(O)OC[C@H]3O[C@@H](n4cc(C)c(=O)[nH]c4=O)C[C@@H]3OP(=O)(O)OC[C@H]3O[C@@H](n4ccc(N)nc4=O)C[C@@H]3OP(=O)(O)OC[C@H]3O[C@@H](n4ccc(N)nc4=O)C[C@@H]3OP(=O)(O)OC[C@H]3O[C@@H](n4ccc(N)nc4=O)C[C@@H]3OP(=O)(O)O)SCCCN)[C@@H](COP(=O)(O)O[C@H]3C[C@H](n4ccc(N)nc4=O)O[C@@H]3COP(=O)(O)O[C@H]3C[C@H](n4ccc(N)nc4=O)O[C@@H]3COP(=O)(O)O[C@H]3C[C@H](n4ccc(N)nc4=O)O[C@@H]3CO)O2)c(=O)[nH]c1=O`: the shift in melting temperature (ΔTm) is -2 °C in data set [2], -2 °C in data set [4] and -3 °C in data set [6]. The midpoint of thermal melting (Tm) in data set [3] worked out at 40 °C; in data set [5], 43 °C; in data set [7], 24 °C.

For `Cc1cn([C@H]2C[C@H](OP(=O)(O)OC[C@H]3O[C@@H](n4cc(C)c(=O)[nH]c4=O)C[C@@H]3OP(=O)(O)OC[C@H]3O[C@@H](n4cc(C)c(=O)[nH]c4=O)C[C@@H]3O[P@](=O)(OC[C@H]3O[C@@H](n4cc(C)c(=O)[nH]c4=O)C[C@@H]3OP(=O)(O)OC[C@H]3O[C@@H](n4cc(C)c(=O)[nH]c4=O)C[C@@H]3OP(=O)(O)OC[C@H]3O[C@@H](n4cc(C)c(=O)[nH]c4=O)C[C@@H]3OP(=O)(O)OC[C@H]3O[C@@H](n4ccc(N)nc4=O)C[C@@H]3OP(=O)(O)OC[C@H]3O[C@@H](n4ccc(N)nc4=O)C[C@@H]3OP(=O)(O)OC[C@H]3O[C@@H](n4ccc(N)nc4=O)C[C@@H]3OP(=O)(O)O)SCCNCCN)[C@@H](COP(=O)(O)O[C@H]3C[C@H](n4ccc(N)nc4=O)O[C@@H]3COP(=O)(O)O[C@H]3C[C@H](n4ccc(N)nc4=O)O[C@@H]3COP(=O)(O)O[C@H]3C[C@H](n4ccc(N)nc4=O)O[C@@H]3CO)O2)c(=O)[nH]c1=O`, the ΔTm is -1 °C in data set [2], -2 °C in data set [4] and -2 °C in data set [6]. Also, the Tm worked out at 40 °C in data set [3], 44 °C in data set [5] and 25 °C in data set [7].

With `Cc1cn([C@H]2C[C@H](OP(=O)(O)OC[C@H]3O[C@@H](n4cc(C)c(=O)[nH]c4=O)C[C@@H]3OP(=O)(O)OC[C@H]3O[C@@H](n4cc(C)c(=O)[nH]c4=O)C[C@@H]3O[P@](=O)(OC[C@H]3O[C@@H](n4cc(C)c(=O)[nH]c4=O)C[C@@H]3OP(=O)(O)OC[C@H]3O[C@@H](n4cc(C)c(=O)[nH]c4=O)C[C@@H]3OP(=O)(O)OC[C@H]3O[C@@H](n4cc(C)c(=O)[nH]c4=O)C[C@@H]3OP(=O)(O)OC[C@H]3O[C@@H](n4ccc(N)nc4=O)C[C@@H]3OP(=O)(O)OC[C@H]3O[C@@H](n4ccc(N)nc4=O)C[C@@H]3OP(=O)(O)OC[C@H]3O[C@@H](n4ccc(N)nc4=O)C[C@@H]3OP(=O)(O)O)SCCN)[C@@H](COP(=O)(O)O[C@H]3C[C@H](n4ccc(N)nc4=O)O[C@@H]3COP(=O)(O)O[C@H]3C[C@H](n4ccc(N)nc4=O)O[C@@H]3COP(=O)(O)O[C@H]3C[C@H](n4ccc(N)nc4=O)O[C@@H]3CO)O2)c(=O)[nH]c1=O`, the thermal shift (ΔTm) in data set [2] is -2 °C; in data set [4] it was -1 °C; in data set [6] it was -3 °C. For the same compound, the values for the Tm in data set [3], in data set [5] and in data set [7] were 41 °C, 43 °C and 24 °C, respectively.

In the case of `Cc1cn([C@H]2C[C@H](OP(=O)(O)OC[C@H]3O[C@@H](n4cc(C)c(=O)[nH]c4=O)C[C@@H]3OP(=O)(O)OC[C@H]3O[C@@H](n4cc(C)c(=O)[nH]c4=O)C[C@@H]3O[P@](=O)(OC[C@H]3O[C@@H](n4cc(C)c(=O)[nH]c4=O)C[C@@H]3OP(=O)(O)OC[C@H]3O[C@@H](n4cc(C)c(=O)[nH]c4=O)C[C@@H]3OP(=O)(O)OC[C@H]3O[C@@H](n4cc(C)c(=O)[nH]c4=O)C[C@@H]3OP(=O)(O)OC[C@H]3O[C@@H](n4ccc(N)nc4=O)C[C@@H]3OP(=O)(O)OC[C@H]3O[C@@H](n4ccc(N)nc4=O)C[C@@H]3OP(=O)(O)OC[C@H]3O[C@@H](n4ccc(N)nc4=O)C[C@@H]3OP(=O)(O)O)SCCCCCN)[C@@H](COP(=O)(O)O[C@H]3C[C@H](n4ccc(N)nc4=O)O[C@@H]3COP(=O)(O)O[C@H]3C[C@H](n4ccc(N)nc4=O)O[C@@H]3COP(=O)(O)O[C@H]3C[C@H](n4ccc(N)nc4=O)O[C@@H]3CO)O2)c(=O)[nH]c1=O`, the shift in melting temperature (ΔTm) is -2 °C in data set [2], -3 °C in data set [4] and -4 °C in data set [6]. The Tm in data set [3] is 39 °C; in data set [5], 42 °C; in data set [7], 24 °C.

With `Cc1cn([C@H]2C[C@H](OP(=O)(O)OC[C@H]3O[C@@H](n4cc(C)c(=O)[nH]c4=O)C[C@@H]3OP(=O)(O)OC[C@H]3O[C@@H](n4cc(C)c(=O)[nH]c4=O)C[C@@H]3O[P@@](=O)(OC[C@H]3O[C@@H](n4cc(C)c(=O)[nH]c4=O)C[C@@H]3OP(=O)(O)OC[C@H]3O[C@@H](n4cc(C)c(=O)[nH]c4=O)C[C@@H]3OP(=O)(O)OC[C@H]3O[C@@H](n4cc(C)c(=O)[nH]c4=O)C[C@@H]3OP(=O)(O)OC[C@H]3O[C@@H](n4ccc(N)nc4=O)C[C@@H]3OP(=O)(O)OC[C@H]3O[C@@H](n4ccc(N)nc4=O)C[C@@H]3OP(=O)(O)OC[C@H]3O[C@@H](n4ccc(N)nc4=O)C[C@@H]3OP(=O)(O)O)SCCN)[C@@H](COP(=O)(O)O[C@H]3C[C@H](n4ccc(N)nc4=O)O[C@@H]3COP(=O)(O)O[C@H]3C[C@H](n4ccc(N)nc4=O)O[C@@H]3COP(=O)(O)O[C@H]3C[C@H](n4ccc(N)nc4=O)O[C@@H]3CO)O2)c(=O)[nH]c1=O`, the thermal shift (ΔTm) in data set [2] is 4 °C; in data set [4], 3 °C; in data set [6], -1 °C. Also, the results for the melting temperature (Tm) in data set [3], in data set [5] and in data set [7] were 45 °C, 45 °C and 29 °C, respectively.

As to `Cc1cn([C@H]2C[C@H](OP(=O)(O)OC[C@H]3O[C@@H](n4cc(C)c(=O)[nH]c4=O)C[C@@H]3OP(=O)(O)OC[C@H]3O[C@@H](n4cc(C)c(=O)[nH]c4=O)C[C@@H]3O[P@@](=O)(OC[C@H]3O[C@@H](n4cc(C)c(=O)[nH]c4=O)C[C@@H]3OP(=O)(O)OC[C@H]3O[C@@H](n4cc(C)c(=O)[nH]c4=O)C[C@@H]3OP(=O)(O)OC[C@H]3O[C@@H](n4cc(C)c(=O)[nH]c4=O)C[C@@H]3OP(=O)(O)OC[C@H]3O[C@@H](n4ccc(N)nc4=O)C[C@@H]3OP(=O)(O)OC[C@H]3O[C@@H](n4ccc(N)nc4=O)C[C@@H]3OP(=O)(O)OC[C@H]3O[C@@H](n4ccc(N)nc4=O)C[C@@H]3OP(=O)(O)O)SCCCCCCN)[C@@H](COP(=O)(O)O[C@H]3C[C@H](n4ccc(N)nc4=O)O[C@@H]3COP(=O)(O)O[C@H]3C[C@H](n4ccc(N)nc4=O)O[C@@H]3COP(=O)(O)O[C@H]3C[C@H](n4ccc(N)nc4=O)O[C@@H]3CO)O2)c(=O)[nH]c1=O`, the ΔTm in data set [2] is 2 °C; in data set [4], 0 °C; in data set [6] it was -3 °C. Besides, the figures for the Tm in data set [3], in data set [5] and in data set [7] were 42 °C, 43 °C and 27 °C, respectively.

In the case of `Cc1cn([C@H]2C[C@H](OP(=O)(O)OC[C@H]3O[C@@H](n4cc(C)c(=O)[nH]c4=O)C[C@@H]3OP(=O)(O)OC[C@H]3O[C@@H](n4cc(C)c(=O)[nH]c4=O)C[C@@H]3O[P@](=O)(OC[C@H]3O[C@@H](n4cc(C)c(=O)[nH]c4=O)C[C@@H]3OP(=O)(O)OC[C@H]3O[C@@H](n4cc(C)c(=O)[nH]c4=O)C[C@@H]3OP(=O)(O)OC[C@H]3O[C@@H](n4cc(C)c(=O)[nH]c4=O)C[C@@H]3OP(=O)(O)OC[C@H]3O[C@@H](n4ccc(N)nc4=O)C[C@@H]3OP(=O)(O)OC[C@H]3O[C@@H](n4ccc(N)nc4=O)C[C@@H]3OP(=O)(O)OC[C@H]3O[C@@H](n4ccc(N)nc4=O)C[C@@H]3OP(=O)(O)O)SCCCN3CCNCC3)[C@@H](COP(=O)(O)O[C@H]3C[C@H](n4ccc(N)nc4=O)O[C@@H]3COP(=O)(O)O[C@H]3C[C@H](n4ccc(N)nc4=O)O[C@@H]3COP(=O)(O)O[C@H]3C[C@H](n4ccc(N)nc4=O)O[C@@H]3CO)O2)c(=O)[nH]c1=O`, the ΔTm was -3 °C in data set [2], -1 °C in data set [4] and -3 °C in data set [6]. The melting temperature (Tm) was 41 °C in data set [3], 43 °C in data set [5] and 23 °C in data set [7].
